Assay outcomes: PubChem BioAssay, Sanford-Burnham Center for Chemical Genomics
Apaf1 activ: human Apaf-1 activation; AID 489031; O14727; 330,000 compounds, 0.31% hits; Apaf-1 apoptosome caspase-3 activation, DEVD-Rh110 fluorescence; active compounds read low; activity change, negative = activation, % at 20 µM;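 active = activity change at or below -40% at 20 µM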
Target sequence (O14727 whole entry, looked up): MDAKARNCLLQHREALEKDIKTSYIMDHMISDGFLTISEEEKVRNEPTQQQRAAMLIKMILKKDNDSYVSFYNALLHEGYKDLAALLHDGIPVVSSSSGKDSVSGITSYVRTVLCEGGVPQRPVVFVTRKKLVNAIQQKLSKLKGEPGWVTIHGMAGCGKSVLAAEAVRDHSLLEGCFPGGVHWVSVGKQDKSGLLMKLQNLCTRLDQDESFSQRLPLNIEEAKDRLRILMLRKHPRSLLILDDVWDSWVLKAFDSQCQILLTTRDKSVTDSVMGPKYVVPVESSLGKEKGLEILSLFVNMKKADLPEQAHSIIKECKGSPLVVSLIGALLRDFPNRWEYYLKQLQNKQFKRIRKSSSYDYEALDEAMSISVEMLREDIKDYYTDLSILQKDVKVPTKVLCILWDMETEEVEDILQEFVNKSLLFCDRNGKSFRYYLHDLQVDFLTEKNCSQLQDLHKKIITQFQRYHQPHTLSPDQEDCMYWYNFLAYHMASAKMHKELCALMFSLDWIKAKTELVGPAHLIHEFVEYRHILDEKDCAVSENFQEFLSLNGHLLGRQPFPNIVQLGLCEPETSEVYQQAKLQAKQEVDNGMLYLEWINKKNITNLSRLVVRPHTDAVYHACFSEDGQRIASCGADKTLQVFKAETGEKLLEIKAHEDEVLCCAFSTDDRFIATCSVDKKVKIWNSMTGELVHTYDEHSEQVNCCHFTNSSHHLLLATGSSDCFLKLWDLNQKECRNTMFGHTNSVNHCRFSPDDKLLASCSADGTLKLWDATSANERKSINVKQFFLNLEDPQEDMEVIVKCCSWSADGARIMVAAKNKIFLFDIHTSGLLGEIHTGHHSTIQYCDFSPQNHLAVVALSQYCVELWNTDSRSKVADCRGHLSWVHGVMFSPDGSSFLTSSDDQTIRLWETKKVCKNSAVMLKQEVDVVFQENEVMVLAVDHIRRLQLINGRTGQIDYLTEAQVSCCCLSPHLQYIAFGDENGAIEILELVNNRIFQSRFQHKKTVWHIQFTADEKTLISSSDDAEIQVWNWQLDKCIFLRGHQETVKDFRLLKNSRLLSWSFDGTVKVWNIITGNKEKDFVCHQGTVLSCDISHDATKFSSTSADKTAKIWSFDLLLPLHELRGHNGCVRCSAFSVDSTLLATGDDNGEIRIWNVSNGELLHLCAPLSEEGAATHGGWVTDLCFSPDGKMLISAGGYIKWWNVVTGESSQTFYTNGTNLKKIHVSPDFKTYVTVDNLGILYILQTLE
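Material: biochemical Apaf-1 apoptosome reconstitution; Medium: 20 mM HEPES buffer, pH 7.5, containing CHAPS and BSA; Reagent: dATP, cytochrome c, and (Z-DEVD)2-Rh110 caspase-3 substrate; Times: 30 min preincubation, 50 min reaction, room temperature; Signal: Rh110 fluorescence, excitation 480 nm, emission 540 nm; Measure: Caspase-3 activity via Apaf-1.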
Rh110 interf act: Rh110 signal interference in Apaf-1 activator counter-screen; Rh110 fluorescence interference, quenched caspase reaction, Ex480/Em540; fluorescence interference (activity change), % at 20 µM, hits read low; 980 tested, under 10 active; shares compounds with Apaf1 activ; AID 504616;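 active = mean activity change at or below -40% when tested at 20 µM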
Apaf-1 act conf: confirmation of human Apaf-1 activators. shares compounds with Apaf1 activ. reconstituted apoptosome caspase-3 activity, DEVD-Rh110 fluorescence; active compounds read low. activity change, negative = activation, % at 20 µM. 980 compounds, 5% hits. AID 504617;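 active = mean activity change at or below -40%, meaning activation of 40% or more, at 20 µM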
Fluor interf act: counter-screen for Apaf-1 activators: fluorescence interference, dose response. EC50, µM. AID 588592. 55 tested, under 10 active. fluorescence interference counterscreen, Apaf-1 activator assay. shares compounds with Apaf1 activ; call rule not given here
* hit, by the source's call; · = no result given. These entries were drawn from the full list.

SMILES | Apaf1 activ | Rh110 interf act | Apaf-1 act conf | others
Cc1ccc(NC2=C(NC(=O)c3ccccc3)C(=O)c3ccccc3C2=O)cc1Cl | 67 | · | ·
Cc1ccc(Nc2nc(N)c([N+](=O)[O-])c(NCc3ccco3)n2)cc1 | -443* | 13 | 17
CCCC[n+]1ccn(C2=C([O-])c3ccccc3C(=O)/C2=N\S(=O)(=O)c2ccc(Br)cc2)c1 | 59 | · | ·
Cn1c(SCC(=O)n2c3c(c4ccccc42)CCCC3)nnc1-c1ccccc1 | 43 | · | ·
O=C(Nc1ccc(Oc2ccccc2)cc1)C1CCN(c2c3c(nc4ncnn24)CCC3)CC1 | 41 | · | ·
CN1CCN(c2cc(N3CCN(C(=O)c4ccco4)CC3)c3c4c(onc24)-c2ccccc2C3=O)CC1 | 82 | · | ·
C=C(C)C(=O)Nc1cccc(C2=NOC3(C2)C[C@@H](C(N)=O)N(C(=O)CCCCC)C3)c1 (stereo partly specified) | -333* | 5 | -121* | Fluor interf act=>100
COc1ccc(C(=O)Nc2ccc3c(c2)C(=O)c2ccccc2C3=O)cc1OC | -507* | 5 | 6 | Fluor interf act=>100
Cc1[nH]c(=O)[nH]c(=O)c1CSCC(=O)OCC(=O)c1ccc(Br)cc1 | -139* | -3 | 15
O=c1[nH]c(Nc2ccccc2Cl)cc2ccccc12 | 98 | · | ·
Cc1ccc(N2CCN(S(=O)(=O)c3cccs3)CC2C)cc1 (stereo unspecified) | 62 | · | ·
CCOc1ccc2oc(C(=O)N(C)CC(=O)Nc3ccc(OCC)c(OCC)c3)c(C)c2c1 | -55* | 4 | 14
CCC(C)Sc1ccc(-c2nc3cnccn3c2NC2CCCCC2)cc1 (stereo unspecified) | 45 | · | ·
CC(=O)Nc1ccc(S(=O)(=O)NC2=C(N3CCN(c4ccc(F)cc4)CC3)C(=O)c3ccccc3C2=O)cc1 | 64 | · | ·
O=C1C(N2CCOCC2)=C(n2nnc3ccccc32)C(=O)c2ccccc21 | 94 | · | ·
CC(=O)NC1N=C(C)N(c2ccccc2)C1=O (stereo unspecified) | 70 | · | ·
O=C1c2ccccc2-c2c1nc1c([n+]2[O-])CCCC1 | 42 | · | ·
CN1CCC[C@H]1c1cccnc1 | -2 | · | ·
NC1=NC(c2ccc(Cl)cc2)C(C(=O)c2ccccc2)N1 (stereo unspecified) | -470* | 3 | 15
CCc1ccc2cccc3c2c1N=CN3C | 87 | · | ·
NC1=Nc2cccc3cccc1c23 | 67 | · | ·
C[C@@H]1[C@H]2[C@@H]3CC[C@@H](C3)[C@H]2CN[C@H]1c1cn(Cc2ccccc2)c2ccccc12 | 62 | · | ·
CCN(CC)CCCNc1ccc(-c2nnc(-c3ccc(OCC(C)C)cc3)o2)cn1 | 41 | · | ·
CC(C)C(=O)Nc1ccc2nn(-c3ccc(F)cc3)nc2c1 | -95* | 17 | 15
CCn1c2ccccc2c2cc(NC(C)=O)ccc21 | -226* | -1 | -1
SMILES | Apaf1 activ | Rh110 interf act | Apaf-1 act conf | others
C=CCn1c(SCC(=O)N(CC)C2CCS(=O)(=O)C2)nnc1-c1ccccc1 (stereo unspecified) | 61 | · | ·
O=C(OCC(=O)c1c[nH]c2ccccc12)c1cc(Br)ccc1O | -339* | 8 | 9
C[C@H](O)CC(=O)O | -8 | · | ·
Cc1ccc(C2(c3noc(CN(C)CC4CCCCO4)n3)CCCC2)cc1 (stereo unspecified) | -413* | 19 | 18
Cc1coc2c1C(=O)C(=O)c1c-2ccc2c(C)cccc12 | 96 | · | ·
COc1ccc(Nc2ccc(C(=O)O)cc2[N+](=O)[O-])cc1 | -64* | 21 | 15
C#CCOCCOCCOCCNc1nc(N2CCN(C(=O)[C@H]([C@@H](C)CC)n3cc([C@@H](N)CC(C)C)nn3)CC2)nc(N2CCN(C(=O)[C@H](Cc3cc4ccccc4[nH]3)n3cc([C@@H](N)CC(C)C)nn3)CC2)n1 | 58 | · | ·
COc1ccc2c(c1)c(=O)oc1cc(O)ccc12 | -299* | 2 | 10
CCCCC(CC)CN1C(=O)/C(=C/c2ccncc2)SC1=S (stereo unspecified) | 42 | · | ·
CC(OC(=O)c1cc(O)c2ccccc2c1O)C(=O)Nc1ccc(C(N)=O)cc1 (stereo unspecified) | 49 | · | ·
O=C(Nc1ccccc1)c1ccc2nc(-c3ccco3)c(-c3ccco3)nc2c1 | 60 | · | ·
CC[n+]1c(/C=C/N(C)c2ccccc2)n(-c2ccccc2)c2ccc(-c3nc4ccccc4s3)cc21 | 82 | · | ·
CCCCn1c(=O)[nH]c(=O)c2c1nc(-c1ccc([N+](=O)[O-])cc1)n2CC | -45* | 2 | -1
O=C(C[C@H]1C[C@H](C(=O)N2CCCCC2)[C@@]2(CCc3ccccc3)c3[nH]c4ccc(Cl)cc4c3CCN2C1=O)NCCCn1ccnc1 | 61 | · | ·
CCCCCc1cc(=O)oc2c(C(CCN3CCCC(C)C3)c3ccc4c(c3)OCO4)c(OC)cc(OC)c12 (stereo unspecified) | 66 | · | ·
Fc1ccccc1NC(=S)Nc1cccc2cnccc12 | 97 | · | ·
CC(=O)Nc1cccc(NC(=S)Nc2cccc3ccccc23)c1 | 97 | · | ·
